Our source for the IC50 values is ChEMBL document CHEMBL1152682, “Structural optimization of a CXCR2-directed antagonist that indirectly inhibits gamma-secretase and reduces Abeta” (Bioorg Med Chem, 2009).

pIC50: −log10 of the molar value.

One assay is described as follows: Antagonist activity at CXCR2 expressed in 7w CHO cells co-expressing human recombinant APP 751 assessed as inhibition of gamma-secretase-mediated amyloid beta42 production. The assay is classed as functional, cell-based.
For orientation: pIC50 means −log10 of the IC50, conventionally taken in molar units. Consider `CCc1cccc(C(C)CC)c1NC(=O)Nc1ccc([N+](=O)[O-])cc1O` (stereo not given), for which the pIC50 is 4.82.
The same measure, in the same setting: as for `CCC(C)c1ccccc1NC(=O)Nc1ccc([N+](=O)[O-])cc1O` (stereo not given), the figure is 6.00.

The next assay is described as follows: Antagonist activity at CXCR2 expressed in 7w CHO cells assessed as inhibition of GROalpha-mediated intracellular calcium mobilization by […] fluorescence assay. The format is functional, cell-based. In outline: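 Adherent 7w cells (CHO stably expressing human APP751), grown to ~100% confluency in 96-well plates, loaded with […] dye for 1 h at 37 °C. Compounds were added from DMSO stocks in 1X HBSS (1% DMSO final) at ≥9 concentrations (10–100,000 nM), n = 8 each. GROα (33 nM final) followed 15 s later. Peak calcium was read at Ex/Em 494/516, and data were fitted to a 4-parameter sigmoid; three experiments.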
(Calcium assays in cells follow changes in intracellular calcium, usually with a dye or a luminescent sensor.)
`CC(C)c1ccccc1NC(=O)Nc1ccc([N+](=O)[O-])cc1O`: the IC50 result is given as “Active”.
On the same count and under the same terms, under `O=C(Nc1ccc([N+](=O)[O-])cc1O)Nc1ccccc1F` stands “Active”; under `O=C(Nc1ccc([N+](=O)[O-])cc1O)Nc1ccccc1Cl`, “Active”; under `COc1cc([N+](=O)[O-])ccc1NC(=O)Nc1ccccc1F`, “Active”.
For `O=C(Nc1ccc([N+](=O)[O-])cc1O)Nc1cc(Cl)ccc1Cl`, the IC50 result was “Active”.

A further assay in a line: Antagonist activity at CXCR2 expressed in 7w CHO cells co-expressing human recombinant APP 751 assessed as inhibition of gamma-secretase-mediated amyloid beta40 production.
Take `O=C(Nc1ccc([N+](=O)[O-])cc1O)Nc1ccccc1Br`: the negative logarithm of the IC50 (pIC50) was 6.30.
The same measure, in the same setting: under `O=C(Nc1ccccc1)Nc1ccc([N+](=O)[O-])cc1O` stands 4.92; under `O=C(Nc1ccc([N+](=O)[O-])cc1O)Nc1cc(F)c(F)cc1F`, 5.00; under `CCCc1ccc(NC(=O)Nc2ccc([N+](=O)[O-])cc2O)cc1`, 5.40.
Regarding `O=C(Nc1ccc([N+](=O)[O-])cc1O)Nc1ccc(F)cc1F`, the negative logarithm of the IC50 (pIC50) was 4.82.
Same read-out and setting: as for `O=C(Nc1ccc([N+](=O)[O-])cc1O)Nc1c(F)cc(F)cc1F`, the figure is 4.82; as for `Cc1ccc(NC(=O)Nc2ccc([N+](=O)[O-])cc2O)c(C)c1`, 5.52; as for `CC(C)c1ccccc1NC(=O)Nc1ccc([N+](=O)[O-])cc1O`, 6.52.
Same read-out and setting: under `CC(C)(C)c1ccccc1NC(=O)Nc1ccc([N+](=O)[O-])cc1O` stands 4.82; under `O=C(Nc1cc(F)c(F)c(F)c1)Nc1ccc([N+](=O)[O-])cc1O`, 5.10.
Same read-out and setting: as for `O=C(Nc1ccc(F)c(F)c1)Nc1ccc([N+](=O)[O-])cc1O`, the figure is 5.10; as for `O=C(Nc1ccc([N+](=O)[O-])cc1O)Nc1ccccc1F`, 5.00; as for `O=C(Nc1ccc([N+](=O)[O-])cc1)Nc1ccccc1F`, 4.52.
Take `O=C(Nc1ccc([N+](=O)[O-])cc1O)Nc1ccccc1Cl`: the negative-log IC50 (pIC50) is 6.22.
As to `O=C(Nc1ccc([N+](=O)[O-])cc1O)Nc1ccc(Cl)c(Cl)c1Cl`, the negative-log IC50 (pIC50) was 5.52.
Same read-out and setting: under `O=C(Nc1ccc([N+](=O)[O-])cc1O)Nc1cc(Cl)c(Cl)cc1Cl` stands 5.52; under `O=C(Nc1ccc([N+](=O)[O-])cc1O)Nc1ccc(Cl)cc1Cl`, 6.52.
On the same count and under the same terms, under `Cc1ccc(C)c(NC(=O)Nc2ccc([N+](=O)[O-])cc2O)c1` stands 5.00; under `Cc1ccc(NC(=O)Nc2ccc([N+](=O)[O-])cc2O)cc1C`, 4.82.
With `COc1ccc(NC(=O)Nc2ccccc2F)c([N+](=O)[O-])c1`, the pIC50 was 5.00.
For the compound `CCCc1ccccc1NC(=O)Nc1ccc([N+](=O)[O-])cc1O`, the pIC50 was 7.00.
Same read-out and setting: under `CCc1cccc(C)c1NC(=O)Nc1ccc([N+](=O)[O-])cc1O` stands 5.15; under `CCc1cccc(C(C)C)c1NC(=O)Nc1ccc([N+](=O)[O-])cc1O`, 5.52; under `O=C(Nc1ccc([N+](=O)[O-])cc1O)Nc1ccc(F)c(F)c1F`, 5.10.
Same read-out and setting: under `COc1cc([N+](=O)[O-])ccc1NC(=O)Nc1ccccc1F` stands 5.30.
Take `CCc1cccc(NC(=O)Nc2ccc([N+](=O)[O-])cc2O)c1`: the pIC50 is 5.40.
The same measure, in the same setting: as for `CCc1ccc(NC(=O)Nc2ccc([N+](=O)[O-])cc2O)cc1`, the figure is 5.52; as for `Cc1cccc(C(C)C)c1NC(=O)Nc1ccc([N+](=O)[O-])cc1O`, 5.30.
As for `O=C(Nc1ccc([N+](=O)[O-])cc1O)Nc1ccc(Br)cc1Br`, the pIC50 is 6.10.
Turning to `CC(C)c1cccc(C(C)C)c1NC(=O)Nc1ccc([N+](=O)[O-])cc1O`, the pIC50 was 5.10.
The same measure, in the same setting: under `Cc1ccccc1NC(=O)Nc1ccc([N+](=O)[O-])cc1O` stands 5.70; under `O=C(Nc1ccc(Cl)c(Cl)c1)Nc1ccc([N+](=O)[O-])cc1O`, 6.15.
Still for that read-out and setting: under `O=C(Nc1ccc([N+](=O)[O-])cc1O)Nc1cc(Cl)ccc1Cl` stands 6.30; under `CCc1ccccc1NC(=O)Nc1ccc([N+](=O)[O-])cc1O`, 7.05.
On the same count and under the same terms, as for `Cc1cc(C)cc(NC(=O)Nc2ccc([N+](=O)[O-])cc2O)c1`, the figure is 5.70; as for `COc1cc([N+](=O)[O-])ccc1NC(=O)Nc1cccc(F)c1`, 4.92.

Another assay can be described thus: Antagonist activity at CXCR2 expressed in 7w CHO cells co-expressing human recombinant APP 751 assessed as inhibition of gamma-secretase-mediated amyloid beta40 production at 100 uM.
Turning to `O=C(Nc1ccccc1O)Nc1ccccc1Br`, the IC50 entry is recorded as “Not Active”.
Still for that read-out and setting: as for `O=C(Nc1ccccc1)Nc1ccccc1Br`, the entry is “Not Active”; as for `COc1cc([N+](=O)[O-])ccc1NC(=O)Nc1ccccc1Cl`, “Not Active”; as for `COc1cc([N+](=O)[O-])ccc1NC(=O)Nc1ccccc1Br`, “Not Active”.
Regarding `O=C(Nc1ccccc1O)Nc1ccccc1Cl`, the IC50 entry is reported as “Not Active”.
Still for that read-out and setting: as for `COc1cc([N+](=O)[O-])ccc1NC(=O)Nc1ccccc1`, the entry is “Not Active”; as for `O=C(Nc1ccccc1F)Nc1ccc(O)cc1[N+](=O)[O-]`, “Not Active”.
